Measurements from ChEMBL document CHEMBL3853320, “Discovery of Imidazoquinolines as a Novel Class of Potent, Selective, and in Vivo Efficacious Cancer Osaka Thyroid (COT) Kinase Inhibitors” (J Med Chem, 2016).
≈ marks a conversion by molar mass, not a printed value. Values belong to the molecule of their own block, whether it stands above or below them. Calls of active or inactive are those of the source. No cut-off for these calls is given here.

How the values were obtained:
[1] = Drug metabolism in Sprague-Dawley rat liver S9 fraction assessed as 1-(2-(1-morpholinopropan-2-ylamino)benzo[d]thiazol-6-yl)-8-(pyridin-4-yl)-1H-imidazo[4,5-c][1,7]naphthyridin-4(5H)-one metabolite formation in presence of aldehyde oxidase inhibitor raloxifene at 10 uM; assay type: ADME, subcellular; details: s9, 10 µM
Procedure, shortened: (§1)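 M1 formation was measured in liver S9 incubations with no NADPH added, in the presence of the aldehyde oxidase inhibitor raloxifene. The rat S9 fraction received 10 μM raloxifene. The human S9 fraction was tested at two raloxifene concentrations.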

[2] = Drug metabolism in human liver S9 fraction assessed as 1-(2-(1-morpholinopropan-2-ylamino)benzo[d]thiazol-6-yl)-8-(pyridin-4-yl)-1H-imidazo[4,5-c][1,7]naphthyridin-4(5H)-one metabolite formation in presence of aldehyde oxidase inhibitor raloxifene; assay type: ADME, subcellular; procedure, shortened: as §1
[3] = molecular target: T1, Mitogen-activated protein kinase kinase kinase 8 (Homo sapiens, UniProt P41279); experiment: Inhibition of human COT (66 to 395 residues) expressed in Sf21 cells using 5-Fluo-Ahx-AGAGSGQLIDSNleANSFVGTR-NH2 as substrate after 60 mins by caliper microfluidic mobility shift assay
[4] = molecular target: T1, Mitogen-activated protein kinase kinase kinase 8; experiment: Inhibition of COT in LPS-stimulated human PBMC assessed as reduction in ERK1/2 phosphorylation incubated for 60 mins followed by LPS stimulation for 12 mins by flow cytometric analysis
Procedure, shortened: (§2)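 Primary human PBMCs were stimulated with LPS. Read-outs were pERK, TNFα release, or p65 phosphorylation, each reported as IC50.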

[5] = molecular target: T1, Mitogen-activated protein kinase kinase kinase 8; experiment: Inhibition of COT in LPS-stimulated human PBMC assessed as reduction in TNFalpha release incubated for 1 hr followed by stimulation with LPS for 4 hrs by HTRF assay; procedure, shortened: as §2
[6] = Octanol-water partition coefficient, log P of the compound by shake-flask method; assay type: physicochemical
[7] = molecular target: T1, Mitogen-activated protein kinase kinase kinase 8; experiment: Inhibition of COT in LPS-stimulated human whole blood assessed as reduction in TNFalpha release incubated for 30 mins followed by stimulation with LPS for 3 hrs by HTRF assay; assay type: tissue-based
Procedure, shortened: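 Human whole blood was stimulated with LPS, and TNFα release was measured as IC50.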

[8] = Equilibrium solubility of the compound at pH 6.8 after 16 hrs by mass spectrometric analysis; assay type: physicochemical; details: buffer
[9] = Equilibrium solubility of the compound at pH 4 after 16 hrs by mass spectrometric analysis; assay type: physicochemical; details: buffer
[10] = Protein binding in human plasma at 5 uM after 4 hrs by rapid equilibrium dialysis method; assay type: ADME, cell-free; details: read-out: PPB (converted)
[11] = Half life in wild type Sprague-Dawley rat liver microsomes at 5 uM preincubated for 3 mins followed by NADPH addition measured after 1 hr by HPLC/MS analysis; assay type: ADME
[12] = Clearance in wild type Sprague-Dawley rat at 1 mg/kg, iv or 3 mg/kg, po; assay type: ADME, organism-based; details: in vivo
Procedure, shortened: (§3)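 Pharmacokinetics in male Sprague–Dawley rats, n = 3 per group, after i.v. and p.o. dosing. AUC and Cmax are reported dose-normalized.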

[13] = Clearance in beagle dog at 0.1 mg/kg, iv or 0.3 mg/kg, po fasted 12 hrs prior to compound administration via cassette dosing and fed 2 hrs post dose; assay type: ADME, organism-based, Canis lupus familiaris; details: in vivo
Procedure, shortened: (§4)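 Pharmacokinetics in Beagle dogs, n = 3 per group, after i.v. and p.o. dosing. AUC and Cmax are reported dose-normalized.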

[14] = Terminal elimination half life in wild type Sprague-Dawley rat at 1 mg/kg, iv or 3 mg/kg, po; assay type: ADME, organism-based; details: in vivo, read-out: beta t1/2 (converted)
Procedure, shortened: (§5)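 Male wild-type Sprague–Dawley rats, n = 3 per group, housed under Swiss animal-welfare conditions (12 h light/dark, 22−24 °C). Each group received separate i.v. and oral doses, with plasma profiles used for PK parameters.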

[15] = Terminal elimination half life in beagle dog at 0.1 mg/kg, iv or 0.3 mg/kg, po fasted 12 hrs prior to compound administration via cassette dosing and fed 2 hrs post dose; assay type: ADME, organism-based, Canis lupus familiaris; details: in vivo, read-out: beta t1/2 (converted)
Procedure, shortened: (§6)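 Beagle dogs, n = 3 per group, dosed i.v. and orally. PK parameters were derived from blood/plasma profiles, with exposure values dose-normalized.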

[16] = Mean residence time in wild type Sprague-Dawley rat at 1 mg/kg, iv or 3 mg/kg, po; assay type: ADME, organism-based; details: in vivo; procedure, shortened: as §3
[17] = Mean residence time in beagle dog at 0.1 mg/kg, iv or 0.3 mg/kg, po fasted 12 hrs prior to compound administration via cassette dosing and fed 2 hrs post dose; assay type: ADME, organism-based, Canis lupus familiaris; details: in vivo; procedure, shortened: as §4
[18] = Dose normalized AUC in wild type Sprague-Dawley rat at 1 mg/kg, iv; assay type: ADME, organism-based; details: in vivo; procedure, shortened: as §3
[19] = Dose normalized AUC in beagle dog at 0.1 mg/kg, iv fasted 12 hrs prior to compound administration via cassette dosing and fed 2 hrs post dose; assay type: ADME, organism-based, Canis lupus familiaris; details: in vivo; procedure, shortened: as §4
[20] = Dose normalized AUC in wild type Sprague-Dawley rat at 3 mg/kg, po; assay type: ADME, organism-based; details: in vivo; procedure, shortened: as §3
[21] = Dose normalized AUC in beagle dog at 0.3 mg/kg, po fasted 12 hrs prior to compound administration via cassette dosing and fed 2 hrs post dose; assay type: ADME, organism-based, Canis lupus familiaris; details: in vivo; procedure, shortened: as §4
[22] = Dose normalized Cmax in wild type Sprague-Dawley rat at 1 mg/kg, iv or 3 mg/kg, po; assay type: ADME, organism-based; details: in vivo; procedure, shortened: as §3
[23] = Dose normalized Cmax in beagle dog at 0.1 mg/kg, iv or 0.3 mg/kg, po fasted 12 hrs prior to compound administration via cassette dosing and fed 2 hrs post dose; assay type: ADME, organism-based, Canis lupus familiaris; details: in vivo; procedure, shortened: as §4
[24] = Tmax in wild type Sprague-Dawley rat at 1 mg/kg, iv or 3 mg/kg, po; assay type: ADME, organism-based; details: in vivo; procedure, shortened: as §5
[25] = Oral bioavailability in wild type Sprague-Dawley rat at 3 mg/kg; assay type: ADME, organism-based; details: in vivo; procedure, shortened: as §5
[26] = Oral bioavailability in beagle dog at 0.3 mg/kg fasted 12 hrs prior to compound administration via cassette dosing and fed 2 hrs post dose; assay type: ADME, organism-based, Canis lupus familiaris; details: in vivo; procedure, shortened: as §6
[27] = Antiinflammatory activity in human PBMC assessed as inhibition of uric acid induced-IL-1beta formation stimulated with MSU crystals after 3 hrs in presence of ATP; assay type: functional, cell-based
[28] = Metabolic stability in bile-duct cannulated Sprague-Dawley rat assessed as parent compound remaining in liver at 3 mg/kg, iv measured over 8 hrs post dose; assay type: ADME, organism-based; details: read-out: Stability
Procedure, shortened: (§7)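 Bile-duct cannulated rats dosed in vivo. Parent and metabolites in each matrix were expressed as relative peak areas of the drug-related components detected, at the stated sampling time or collection period post dose.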

[29] = Metabolic stability in bile-duct cannulated Sprague-Dawley rat assessed as parent compound remaining in kidney at 3 mg/kg, iv measured over 8 hrs post dose; assay type: ADME, organism-based; details: read-out: Stability; procedure, shortened: as §7
[30] = Half life in beagle dog liver microsomes at 5 uM preincubated for 3 mins followed by NADPH addition measured after 1 hr by HPLC/MS analysis; assay type: ADME, Canis lupus familiaris
Canis familiaris = experiment: Antiinflammatory activity in MSU-induced beagle dog acute synovitis model assessed as prevention of inflammation-driven lameness at 15 mg/kg, administered once a week 3 hrs post MSU injection measured after 6 hrs post last dose; assay type: functional, organism-based; details: Canis lupus familiaris
Procedure, shortened: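 Lameness was induced in dogs by uric acid injection into the joint. Treatment was vehicle, test article at 5 or 15 mg/kg, or meloxicam 0.2 mg/kg. Vertical peak force of the affected limb was measured on a force plate while trotting. The read-out was the time after treatment for that force to recover to 60% of the value measured before lameness.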

[31] = AUC (0 to 10.5 hrs) in MSU-induced beagle dog acute synovitis model at 15 mg/kg; assay type: ADME, organism-based, Canis lupus familiaris; design: time < 10.5 hr, dose 15 mg/kg; details: in vivo
Procedure, shortened: (§8)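 Dog uric acid-induced acute synovitis model. Groups were vehicle, the test article at 5 or 15 mg/kg, and meloxicam at 0.2 mg/kg as positive control. Exposure is reported as AUC over 0–10.5 h.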

[32] = AUC (0 to 10.5 hrs) in MSU-induced beagle dog acute synovitis model at 5 mg/kg; assay type: ADME, organism-based, Canis lupus familiaris; design: time < 10.5 hr, dose 5 mg/kg; details: in vivo; procedure, shortened: as §8
[33] = Half life in beagle dog liver S9 fraction at 1 uM in absence of NADPH by HPLC/MS analysis
[34] = Half life in wild type Sprague-Dawley rat liver S9 fraction at 1 uM in absence of NADPH by HPLC/MS analysis
[35] = Equilibrium solubility of the compound at pH 1 after 16 hrs by mass spectrometric analysis; assay type: physicochemical; details: buffer, pH 1, 16 h

T1 sequence (P41279 whole entry, the tested form may be a part): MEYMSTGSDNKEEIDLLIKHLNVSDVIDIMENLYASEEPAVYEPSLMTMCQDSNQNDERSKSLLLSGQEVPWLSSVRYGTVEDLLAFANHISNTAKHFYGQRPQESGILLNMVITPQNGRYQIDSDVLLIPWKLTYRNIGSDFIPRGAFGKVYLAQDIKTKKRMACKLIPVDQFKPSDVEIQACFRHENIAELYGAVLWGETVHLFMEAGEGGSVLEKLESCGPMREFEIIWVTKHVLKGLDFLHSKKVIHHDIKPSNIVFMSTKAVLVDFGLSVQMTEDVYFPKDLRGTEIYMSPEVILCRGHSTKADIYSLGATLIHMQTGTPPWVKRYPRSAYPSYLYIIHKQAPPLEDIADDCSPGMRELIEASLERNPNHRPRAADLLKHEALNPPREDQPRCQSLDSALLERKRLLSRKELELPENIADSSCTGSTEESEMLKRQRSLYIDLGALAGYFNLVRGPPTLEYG

Drug metabolism [1]: Metabolite_Detected
Drug metabolism [2]: Metabolite_Notdetected
SMILES: O=C(c1ccc(OCCN2CCCCC2)cc1)c1c(-c2ccc(O)cc2)sc2cc(O)ccc12 [RALOXIFENE]

IC50 [3]: 6 nM
IC50 [4]: 60 nM
IC50 [5]: 60 nM
logP [6]: 3.3
IC50 [7]: 200 nM
solubility thermodynamic at 16 h [8]: 136 µM (≈ 70.3 µg/mL)
solubility thermodynamic at 16 h [9]: > 1000 µM
fraction unbound at 4 h, 5 µM [10]: 0.03
half-life at 5 µM [11]: 3 min
clearance [12]: 277 mL/min/kg
clearance [13]: 25 mL/min/kg
half-life [14]: 2.1 h
half-life [15]: 3.2 h
MRT [16]: 1.2 h
MRT [17]: 2.4 h
AUC/dose [18]: 119 nmol·h
AUC/dose [19]: 1570 nmol·h
AUC/dose [20]: 31 nmol·h
AUC/dose [21]: 957 nmol·h
Cmax/dose [22]: 12 nM
Cmax/dose [23]: 61 nM
Tmax [24]: 0.3 h
bioavailability [25]: 26%
bioavailability [26]: 61%
IC50 [27]: 200 nM
remaining at 8 h [28]: 28%
remaining at 8 h [29]: 22%
half-life at 5 µM [30]: 0.167 h
AUC [31]: 4575 nmol·h
AUC [32]: 2057 nmol·h
half-life at 1 µM [33]: > 2 h
half-life at 1 µM [34]: < 5 min
SMILES: CC(CN1CCOCC1)Nc1ccc2cc(-n3cnc4cnc5cnc(-c6ccncc6)cc5c43)ccc2n1 (racemic)
Activity (Canis familiaris): Active

IC50 [3]: 16 nM
IC50 [4]: 280 nM
IC50 [5]: 270 nM
logP [6]: 4.6
IC50 [7]: 2500 nM
solubility thermodynamic at 16 h [8]: < 4 µM
solubility thermodynamic at 16 h [9]: > 1000 µM
fraction unbound at 4 h, 5 µM [10]: < 0.01
solubility [35]: Soluble
SMILES: c1ccc(-c2cc3c(cn2)ncc2ncn(-c4ccc5nc(NCCN6CCOCC6)sc5c4)c23)cc1
